Source: PubChem (Johns Hopkins Ion Channel Center)
KCNQ1 pot = potentiators or activators of KCNQ1 channel, primary screen, cell-based, thallium flux, high-throughput; 0.35% of 310,000 active; AID 2648, 2010; B-score at 10 µM; CHO-K1 KCNQ1, thallium flux FluxOR fluorescence; active compounds read high;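 active = fluorescence ratio B-score, a plate-corrected score, at least three library SD, with initial intensity B-score within 5 SD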
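assay system = KCNQ1-transfected CHO-K1 cells | medium = assay buffer with matched DMSO | probe or stimulus = depolarizing K+/Tl+ stimulus, K2SO4 and Tl2SO4 each 12.5 mM in 5x stock | dosing = single dose | incubation = dye 90 min, compound 20 min, room temperature | detection = kinetic FluxOR fluorescence, 10 s baseline plus 110 s post-stimulus | evaluation = ratio B score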
Kir21 block = inhibitors of mouse Kir2.1 inward-rectifier potassium channel | Inward rectifier potassium channel 2 (Mus musculus), P35561 | HEK293-Kir2.1, FluxOR thallium flux fluorescence; active compounds read low | B-score at 10 µM | 0.85% of 310,000 active | AID 1672, 2009;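 active = fluorescence ratio B-score at or below minus 3 SD of library scores, with starting-brightness B-score within 2 SD, cut at about -4.2 in these data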;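 note: channel flux triggered by added potassium and thallium sulfate stimulus; B-score of peak minus minimum fluorescence over baseline after thallium stimulus; more negative B-score means stronger Kir2.1 block with less thallium influx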
KCNK9 inh = KCNK9 potassium channel inhibitors, primary screen, HEK293 cells, thallium flux | B-score at 10 µM | Potassium channel subfamily K member 9 (Homo sapiens), Q9NPC2 | AID 488922, 2010 | 1.2% of 310,000 active | FluxOR thallium flux fluorescence; active compounds read low;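 active = ratio B-score over 3 SD below the library mean, with starting fluorescence within 5 SD of its mean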;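 note: negative B-score means less thallium flux so channel inhibition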
hERG rescue = hERG rescue from dofetilide block, primary screen, cell-based, CHO-hERG, FluxOR thallium flux, dofetilide IC70; Voltage-gated inwardly rectifying potassium channel KCNH2 (Homo sapiens), Q12809; dofetilide IC70 present; activation (rescue from dofetilide block), less the hit threshold, % at 10 µM; 0.51% of 310,000 active; AID 1511, 2009;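 active = activation above the mean of controls blocked by dofetilide plus 5 SD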;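 note: thallium influx through hERG after potassium depolarization seen as dye fluorescence rise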
KCNQ1 inh = inhibitors of human KCNQ1 channel, primary screen, cell-based, thallium flux, high-throughput; 1.3% of 310,000 active; B-score at 10 µM; AID 2642, 2010; CHO-K1 KCNQ1, FluxOR thallium flux fluorescence; active compounds read high; Potassium voltage-gated channel subfamily KQT member 1 (Homo sapiens), P51787;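 active = compounds whose thallium flux B-score, printed positive for inhibition, exceeds three library SD while starting fluorescence stays within three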;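 note: channel opened by potassium depolarization with thallium stimulus after 20 min compound exposure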
KCNK3 inh = human KCNK3 channel inhibitors, primary screen, CHO cells, FluxOR thallium flux, B-score. FluxOR fluorescence; active compounds read low. 0.84% of 340,000 active. AID 602410, 2012. B-score at 10 µM;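 active = B-score under library mean minus 4 SD, starting fluorescence ratio at most library mean plus 5 SD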;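 note: more negative B-score means stronger inhibition of thallium flux through KCNK3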
Target sequence (O14649 whole entry, looked up): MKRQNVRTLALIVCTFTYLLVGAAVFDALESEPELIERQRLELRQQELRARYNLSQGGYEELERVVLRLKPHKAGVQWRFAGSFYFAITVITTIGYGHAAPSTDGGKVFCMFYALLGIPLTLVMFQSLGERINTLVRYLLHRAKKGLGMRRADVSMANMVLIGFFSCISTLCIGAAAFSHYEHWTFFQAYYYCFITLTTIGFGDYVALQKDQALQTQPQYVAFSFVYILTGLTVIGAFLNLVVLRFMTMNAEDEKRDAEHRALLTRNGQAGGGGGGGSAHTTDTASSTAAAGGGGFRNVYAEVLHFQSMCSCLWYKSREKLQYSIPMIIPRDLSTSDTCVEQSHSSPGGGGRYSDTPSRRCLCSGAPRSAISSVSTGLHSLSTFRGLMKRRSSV
Starred values were filed as active, the others as inactive; i = inactive; nt = no result given. Rows were chosen to be rich in hits. Some 3.8% of all compounds tested hit in one or more screens of this group.

SMILES	KCNQ1 pot	Kir21 block	KCNK9 inh	hERG rescue	KCNQ1 inh	KCNK3 inh
CCCOc1ccc(S(=O)(=O)NCCN2CCOCC2)c2ccccc12	i	-4.4*	i	-3	i	i
N=c1c2c(-c3ccccc3)c(-c3ccccc3)n(Cc3ccco3)c2ncn1CCCO	i	-5.5*	i	-16	i	i
COc1ccc(C(=O)Nc2ccc3[nH]ccc3c2)cc1	i	1.1	i	1	i	i
Cc1ccccc1N1CC(C(=O)Nc2ccc(S(=O)(=O)N3CCCCC3)cc2)CC1=O (stereo not drawn)	i	0.28	i	-6	i	i
Cc1ccccc1NCC(=O)N/N=C/c1c(C)c(C(=O)c2ccc(Cl)cc2)n2ccccc12	i	-0.97	i	-22	7*	i
CN(C)CCCN1c2ccccc2Sc2ccc(Cl)cc21	i	-7.9*	i	-9	i	i
CCN(CC)CCN(C(=O)c1ccc2c(c1)CCCC2)c1nc2ccc(C)cc2s1	i	0.68	i	-31	12*	i
COc1ccc2c(=O)c(-c3cnn(-c4ccccc4)c3)c(C)oc2c1	i	-2.2	i	-9	i	i
N#CC(C(=O)NC1CC1)c1nc2ccccc2nc1N1CCN(C/C=C/c2ccccc2)CC1 (stereo not drawn)	i	-2.2	i	-17	6*	i
COCc1cc(C)n(CC(=O)Nc2c(C)cccc2C)c(=O)c1C#N	i	-0.05	i	-4	i	i
CCc1ccc(-n2c(SCC(=O)NC3CCS(=O)(=O)C3)nc3ccccc3c2=O)cc1 (stereo not drawn)	nt	nt	nt	nt	nt	i
CN1CCCN(C(=O)c2cc(-c3ccc(Cl)c(Cl)c3Cl)nc3ccccc23)CC1	i	-4.8*	i	-13	i	i
CC(C)N1C(=O)CCC1C(=O)NC1CCCC1 (stereo not drawn)	i	-1.5	i	-6	i	i
CCc1cc(=O)oc2c(C)c(OCC(=O)NCCCN3CCOCC3)ccc12	i	-2.3	i	-10	i	i
CC(=O)c1ccc(NC(=O)c2cnn3c(C(F)F)cc(C4CC4)nc23)cc1	i	-3.3	i	-1	i	i
O=c1ccccn1CCOc1ccccc1Cl	i	-0.05	i	5.3*	i	i
CCN(CC(=O)Nc1ccc(OC)c(OC)c1)S(=O)(=O)c1ccc(C)cc1	i	0.11	i	-5	i	i
CCOC(=O)CSc1nnc(CNC(=O)c2cccs2)n1-c1cccc(C)c1	nt	nt	nt	nt	nt	i
CCOC(=O)c1c(-c2ccccc2)csc1NC(=S)NC	38*	-0.92	i	8.9*	i	i
Cc1ccc(C(=O)NNC(=O)CCCCC(=O)NNC(=O)c2ccc(C)cc2)cc1	9*	1.4	i	-1	i	i
O=C(CSc1nc2ccc(NC(=O)CSc3nnnn3-c3ccccc3)cc2s1)Nc1ccccc1	i	1.2	i	0	i	i
COC(=O)c1sc(NC(=S)NC(=O)c2cccc(C)c2)nc1C	i	0.23	i	6.2*	i	i
COC(=O)C1=C(C)OC(N)=C(C#N)C1c1ccccc1 (stereo not drawn)	i	-1.6	i	-1	i	i
O=C(COc1cccc(NC(=O)c2ccccc2)c1)c1ccc(F)cc1	i	-1.2	i	-7	i	i
Cn1nccc1CNC(=O)c1c(Cl)cnn1C	i	-0.9	i	-5	i	i
CN(Cc1nc(-c2cnccn2)no1)C1CC(C)(C)NC(C)(C)C1	i	1.4	i	-7	i	i
